Experimental findings from ChEMBL document CHEMBL1125801, “Fluorinated colchicinoids: antitubulin and cytotoxic properties” (J Med Chem, 1991) are described below.

For orientation: logP means a log measure of how a compound divides between an organic and an aqueous phase. Higher therefore signals a more lipophilic compound.

Data set [1] deals with P388. In words: Cytotoxic activity against P388 mouse lymphocytic leukemia cell line. Type of data set: functional. Conditions: read-out: ED50 (the source's name).
In data set [2] the test system is J774. Kind of data set: Cytotoxic activity against mouse macrophage cell line J7.VBL-1. Type of data set: functional. The settings on record: read-out: ED50 (the source's name).
The nature of data set [3]: Retention time of the compound. Type of data set: ADME.
Data set [4] concerns P388. Kind of data set: Cytotoxic activity against P388 mouse lymphocytic leukemia cell line (doxorubicin resistant). Type of data set: functional. Conditions: read-out: ED50 (the source's name).
Data set [5] deals with J774. In words: (§1) Cytotoxic activity against mouse macrophage cell line J7.COL-100. The settings on record: read-out: ED50 (the source's name). The data set is classed as functional.
Data set [6] is described as follows: Partition coefficient (logP). The data set is classed as physicochemical. Conditions: octanol/water.
Data set [7] concerns J774.2. In words: Cytotoxic activity against mouse macrophage cell line J774.2. Type of data set: functional. Conditions: read-out: ED50 (the source's name).
The target of data set [8] is T1, Tubulin (Bos taurus) (UniProt Q6B856+Q862L2+Q862F3). Conditions: at 5 µM.
Data set [9] is described as follows: Retention time of the compound; NT-Not Tested. The data set is classed as ADME.
Data set [10] concerns the target T1, Tubulin (Bos taurus). Conditions: at 2 µM.
The target in data set [11] is T1, Tubulin (Bos taurus). Conditions: at 2 µM. The source holds these as a separate data set.
Data set [12] addresses T1, Tubulin (Bos taurus). Conditions: at 5 µM. The source holds these as a separate data set.
Data set [13] has as its system J774.2. Kind of data set: Cytotoxic activity against mouse macrophage cell line J774.2 after 72 hr. The settings on record: J774.2, 72 h, read-out: ED50 (the source's name). Type of data set: functional. The method in brief:
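Mouse macrophage-like J774.2 (wild type) cells were incubated with or without drug for 72 h, before controls reached confluency, in triplicate per concentration.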

Data set [14] deals with J774. The description is as §1. The data set is classed as functional. The settings on record: J774, read-out: ED50. The method in brief: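 Colchicine-resistant variant of mouse macrophage-like J774.2, kept in 100 μM colchicine. Cells were exposed with or without drug in triplicate per concentration for 72 h, ending before controls reached confluency, and then living cells were counted.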

Some results are limits rather than exact numbers.

As for `COc1cc2c(c(OC)c1OC)-c1cc/c(=N/CCF)c(O)cc1C(NC(C)=O)CC2` (configuration not stated), the EC50 with P388 [1] is 0.023 µM; in the data set with J774 [2], 4.8 µM; in the data set on P388 [4], 0.47 µM; in the data set on J774 [5], 32 µM; with J774.2 [7] it was 0.15 µM. The molecule also returned a tR in [3] of 5.1 min. This molecule displayed a logP in data set [6] of 1.7.
Consider `COc1cc2c(c(OC)c1OC)-c1ccc(OC)c(=O)cc1[C@@H](NC(=O)C(F)(F)F)CC2`, for which the EC50 in the data set on P388 [1] came to 0.004 µM; in the data set with J774 [2], 0.8 µM; with P388 [4] it was 0.04 µM; in the data set with J774 [5], 14 µM; in the data set with J774.2 [7] it was 0.01 µM. The tR in [3] stood at 5.4 min. Besides, the logP in data set [6] was 1.72.
In turn, `COc1cc2c(c(OC)c1OC)-c1ccc(=O)c(O)cc1C(NC(=O)C(F)(F)F)CC2` (configuration not stated) returned an ITP on Tubulin (Bos taurus) [8] (at 100 µM) of 44%. The EC50 in the data set on P388 [1] came to 3 µM; with J774 [2], 20 µM; with P388 [4], 6 µM; in the data set on J774 [5] it was 4.9 µM; in the data set on J774.2 [7], 3 µM. In addition, the logP in data set [6] came to 1.82.
Consider `COc1cc2c(c(OC)c1OC)-c1ccc(=O)c(OC)cc1C(NC(C)=O)CC2` (configuration not stated), for which the EC50 is 15 µM in the data set on P388 [1], more than 50 µM in the data set on J774 [2], 15 µM with P388 [4] and 5.6 µM with J774.2 [7]. This molecule also yielded a tR in data set [9] of 3.9 min. Besides, the logP in data set [6] was 1.
Consider `COc1cc2c(c(OC)c1OC)-c1ccc(=N)c(O)cc1C(NC(=O)C(F)(F)F)CC2` (configuration not stated), for which the ITP on Tubulin (Bos taurus) [8] came to 82%; on Tubulin (Bos taurus) [10], 48%; at Tubulin (Bos taurus) [11], 42%; on Tubulin (Bos taurus) [12], 79%. The EC50 with P388 [1] was found to be 0.013 µM; with J774 [2], 1.3 µM; in the data set with P388 [4], 0.06 µM; with J774 [5] it was 4.5 µM; in the data set with J774.2 [7], 0.01 µM. The tR in [3] is reported as 5.7 min. The molecule further yielded a logP in data set [6] of 2.32.
`COc1cc2c(c(OC)c1OC)-c1ccc(=O)c(OC)cc1C(NC(=O)C(F)(F)F)CC2` (configuration not stated): the ITP at Tubulin (Bos taurus) [8] (at 100 µM) turned out to be 10%. Further, the EC50 with P388 [1] is 1.5 µM; in the data set on J774 [2], more than 20 µM; with P388 [4] it was 13 µM; with J774.2 [7] it was 3.9 µM. For the same molecule, the tR in data set [9] turned out to be 5.9 min. The logP in data set [6] was 2.08.
In the case of `COc1c(O)cc2c(c1OC)-c1ccc(SC)c(=O)cc1C(NC(=O)C(F)(F)F)CC2` (configuration not stated), in data set [3], the tR turned out to be 5.3 min. Also, the logP in data set [6] was found to be 2.61.
As for `COc1cc2c(c(OC)c1OC)-c1cc/c(=N/CC(F)(F)F)c(O)cc1C(NC(=O)C(F)(F)F)CC2` (configuration not stated), the ITP on Tubulin (Bos taurus) [8] is 45%; on Tubulin (Bos taurus) [10] it was 30%; on Tubulin (Bos taurus) [11] it was 15%; on Tubulin (Bos taurus) [12], 35%. The EC50 in the data set with P388 [1] came out at 0.05 µM; in the data set on J774 [2], 2.9 µM; in the data set on P388 [4] it was 0.09 µM; with J774 [5], 8.8 µM; with J774.2 [13], 0.2 µM. This molecule returned a tR in data set [3] of 10.6 min. Further, the logP in data set [6] was determined as 1.36.
On to `COc1c(O)cc2c(c1OC)-c1ccc(SC)c(=O)cc1C(NC(C)=O)CC2` (configuration not stated), for which the tR in data set [3] stood at 3.8 min. Besides, the logP in data set [6] worked out at 1.43.
Consider `COc1cc2c(c(OC)c1OC)-c1cc/c(=N/CC(F)(F)F)c(O)cc1C(NC(C)=O)CC2` (configuration not stated), for which the EC50 in the data set on P388 [1] was determined as 0.051 µM; in the data set on J774 [2] it was 17 µM; in the data set with P388 [4] it was 0.9 µM; with J774 [5] it was 50 µM; with J774.2 [7], 0.19 µM. In data set [3], the tR is reported as 7.4 min. In addition, the logP in data set [6] amounted to 1.45.
Turning to `COc1cc2c(c(OC)c1OC)-c1ccc(OC)c(=O)cc1[C@@H](NC(C)=O)CC2` [COLCHICINE], the EC50 with P388 [1] worked out at 0.012 µM; in the data set with J774 [2], 17 µM; in the data set with P388 [4], 0.47 µM; with J774 [5] it was 200 µM; with J774.2 [7], 0.06 µM. The same molecule displayed a tR in data set [3] of 3.9 min. For the same molecule, the logP in data set [6] is 0.6.
For `COc1cc2c(c(OC)c1OC)-c1ccc(=O)c(O)cc1C(NC(C)=O)CC2` (configuration not stated), the EC50 in the data set with P388 [1] is 1.2 µM; in the data set with J774 [2], more than 50 µM; in the data set on P388 [4] it was 10 µM; with J774 [14], more than 1000 µM; in the data set with J774.2 [7], 3.1 µM. This molecule also returned a logP in data set [6] of 1.2.
In the case of `COc1cc2c(c(OC)c1O)-c1ccc(OC)c(=O)cc1C(NC(C)=O)CC2` (configuration not stated), the EC50 came to 0.095 µM with P388 [1]; 62.5 µM in the data set on J774 [2]; 1.22 µM with P388 [4]; 140 µM with J774 [5]; 0.3 µM in the data set on J774.2 [7]. In addition, the tR in [3] is given as 3 min. For the same molecule, the logP in [6] turned out to be 0.48.
Turning to `CC/N=c1/ccc2c(cc1O)C(NC(C)=O)CCc1cc(OC)c(OC)c(OC)c1-2` (configuration not stated), the EC50 with P388 [1] is 0.005 µM; in the data set on J774 [2], 1.9 µM; in the data set on P388 [4] it was 0.32 µM; with J774 [5], 15 µM; in the data set on J774.2 [7], 0.01 µM. Further, the tR in data set [3] worked out at 7.5 min. In addition, the logP in [6] came out at 2.34.
With `COc1cc2c(c(OC)c1OC)-c1ccc(=N)c(O)cc1C(NC(C)=O)CC2` (configuration not stated), the EC50 in the data set with P388 [1] is 0.013 µM; in the data set with J774 [2], 15 µM; in the data set on P388 [4] it was 0.4 µM; with J774 [5] it was 70 µM; with J774.2 [7], 0.02 µM. The same molecule displayed a tR in data set [3] of 4 min. In [6], the logP came to 0.3.
In the case of `COc1cc2c(c(OC)c1O)-c1ccc(OC)c(=O)cc1C(NC(=O)C(F)(F)F)CC2` (configuration not stated), the ITP is 35% at Tubulin (Bos taurus) [8], 24% at Tubulin (Bos taurus) [10], 17% at Tubulin (Bos taurus) [11] and 47% on Tubulin (Bos taurus) [12]. Moreover, the EC50 with P388 [1] turned out to be 0.04 µM; in the data set on J774 [2], 5 µM; in the data set with P388 [4] it was 0.12 µM; with J774 [5], 10.5 µM; with J774.2 [7], 0.04 µM. The molecule also came in with a tR in data set [3] of 3.8 min. In [6], this molecule yielded a logP of 1.67.
